Source: PubChem
Sampled rows, rich in hits. Any-hit rate of the full collection: about 1.9%.
IDE act – human IDE activators in live cells, primary screen, fluorescence polarization, HEK cells, FAbeta-B substrate. activation, % at 5.96 µM. FAbeta-B cleavage; 0% vehicle, 100% cell-free pure enzyme wells. Insulin-degrading enzyme (Homo sapiens), P14735. 340,000 compounds, 0.073% hits;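 active = activation above the mean of all tested compounds plus 3 SD, set per screening campaign, cut at about 17% in these data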
Target sequence (P14735 whole entry, looked up): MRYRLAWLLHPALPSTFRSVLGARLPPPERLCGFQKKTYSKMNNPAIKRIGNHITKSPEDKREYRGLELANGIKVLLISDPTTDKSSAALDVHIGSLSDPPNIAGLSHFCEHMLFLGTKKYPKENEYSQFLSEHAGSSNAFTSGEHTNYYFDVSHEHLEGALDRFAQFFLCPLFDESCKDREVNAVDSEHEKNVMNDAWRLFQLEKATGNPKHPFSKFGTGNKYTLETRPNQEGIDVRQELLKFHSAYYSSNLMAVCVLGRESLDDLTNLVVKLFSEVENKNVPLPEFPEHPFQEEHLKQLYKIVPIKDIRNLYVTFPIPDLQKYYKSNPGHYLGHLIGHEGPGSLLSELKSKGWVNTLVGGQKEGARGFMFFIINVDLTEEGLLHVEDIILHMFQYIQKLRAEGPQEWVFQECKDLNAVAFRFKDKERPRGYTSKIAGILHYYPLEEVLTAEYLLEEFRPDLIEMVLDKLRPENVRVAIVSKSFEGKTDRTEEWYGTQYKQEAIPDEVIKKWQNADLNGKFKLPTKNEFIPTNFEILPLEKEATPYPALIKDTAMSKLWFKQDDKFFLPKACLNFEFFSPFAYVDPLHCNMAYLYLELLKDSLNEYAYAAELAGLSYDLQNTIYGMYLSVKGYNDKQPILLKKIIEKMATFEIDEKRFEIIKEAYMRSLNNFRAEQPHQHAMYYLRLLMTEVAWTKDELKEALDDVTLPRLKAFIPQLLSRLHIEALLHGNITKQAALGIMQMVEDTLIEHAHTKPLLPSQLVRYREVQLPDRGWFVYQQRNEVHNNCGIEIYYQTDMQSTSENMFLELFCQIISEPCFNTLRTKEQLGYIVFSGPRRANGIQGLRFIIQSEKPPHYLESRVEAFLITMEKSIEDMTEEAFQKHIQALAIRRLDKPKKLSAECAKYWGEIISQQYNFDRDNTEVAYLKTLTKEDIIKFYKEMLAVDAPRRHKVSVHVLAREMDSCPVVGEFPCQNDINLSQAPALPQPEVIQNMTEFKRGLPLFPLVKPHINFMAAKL
procasp3 activ – activators of human procaspase-3 D3A mutant, primary screen, biochemical, absorbance, PC-3 D3A mutant, single concentration; Caspase-3 (Homo sapiens), P42574; recombinant procaspase-3 D3A, Ac-DEVD-pNA absorbance 405 nm; activation, % at 8.5 µM; 330,000 compounds, 0.11% hits; AID 463141, 2010;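 active = activation above the mean of all tested compounds plus 3 SD, cut at about 21% in these data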
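Assay system: Autoprocessing-dead procaspase-3 D3A mutant enzyme; also added: Ac-DEVD-pNA; doses: one concentration, 8.5 µM nominal, 0.8% DMSO; times: 1 h compound preincubation, 2 h substrate hydrolysis at 25 °C; technique: 405 nm absorbance of p-nitroaniline, reads at 0 and 120 min; measure: % activation between DMSO and enzyme-spiked controls; repeats: single replicate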
UBC13 inh – UBC13 polyubiquitin chain formation inhibitors, primary screen, biochemical, TR-FRET, uHTS | Ubiquitin-conjugating enzyme E2 N (Homo sapiens), P61088 | inhibition, % at 20 µM | 330,000 compounds, 0.47% hits; in the data active = inhibition above about 45%, passing the limit was not always enough
PHOSPHO1 block – PubChem AID 1565; 290,000 compounds, 1.1% hits; recombinant PHOSPHO1, absorbance phosphatase assay; Phosphoethanolamine/phosphocholine phosphatase (Homo sapiens), Q8TCT1; inhibition, % at 13.3 µM; in the data active = inhibition above about 60%
IDE inh – human IDE inhibitors in live cells, primary screen, fluorescence polarization, HEK cells, FAbetaB substrate; Insulin-degrading enzyme (Homo sapiens), P14735; FAbetaB cleavage; inhibition, % at 5.59 µM; 320,000 compounds, 0.41% hits; AID 434962, 2010;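 active = percent inhibition above the average of all tested compounds plus 3 SD, set per screening campaign, cut at about 16% in these data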;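 note: IDE supplied by intact live HEK cells; FP after avidin binding of uncleaved biotin substrate so inhibition keeps polarization high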
proCasp7 act – procaspase-7 activators, primary screen, counter-screen for procaspase-3 activator project, biochemical, absorbance, HTS, human; recombinant procaspase-7, Ac-DEVD-pNA absorbance 405 nm; D23A/D198A/D206A triple mutant, cannot self-cleave; scale: DMSO 0, 5 µM enzyme 100; Caspase-7 (Homo sapiens), P55210; AID 463210, 2010; 330,000 compounds, 0.093% hits; activation, % at 8.5 µM;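 active = percent activation above the screen-wide mean plus 3 SD, cut at about 25% in these data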
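Material: Procaspase-7 triple mutant (PC-7 D3A) | Quantity: 2 µM procaspase-7 mutant as dispensed | Reagent: DEVD-pNA substrate | Times: 1 h preincubation, 2 h reaction | Technique: 405 nm absorbance of p-nitroaniline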
Of the large screens only hits and unclear results are named; the others gave an inactive call; ! = not active in a repeat.

CCCOc1ccc(N)cc1N	PHOSPHO1 block 65
CC(C)(C)c1ccc(C(=O)N2CCNCC2)cc1	none
O=[N+]([O-])c1cc(-c2ccc(C(=S)N3CCOCC3)o2)ccc1Cl	PHOSPHO1 block 61
Cc1ccc(NC(=O)CCNC(=O)c2ccc(Br)cc2)nc1	none
Cc1ccccc1OC(=O)n1c(=S)oc2cc(Cl)ccc21	PHOSPHO1 block 103 (no result: UBC13 inh)
Cc1ccc(CNC(=O)c2ccc3c(=O)c(O)c(-c4ccc(C)cc4)[nH]c3c2)cc1	none
O=C(Nc1ccc(-c2nc3ccccc3s2)c(O)c1)C1=COCCO1	none
Cc1ccc(CCC(=O)Nc2ccccc2F)s1	none
S=c1[nH]nc(-c2cc3c(s2)-c2ccccc2CC3)o1	none
COCc1c(C(=O)N/N=C/c2ccncc2)nnn1-c1nonc1N	none
CCCSc1nc2c(c(=O)[nH]c(=O)n2C)n1Cc1ccc(C)cc1	none
COc1ccc(NC(=S)NC(=O)/C=C/c2ccc(F)cc2)cc1	none (no result: procasp3 activ, IDE inh, proCasp7 act)
CC(=O)N1CCc2cc(S(=O)(=O)NCC(=O)NCc3ccccc3Cl)ccc21	PHOSPHO1 block 65
N#Cc1c(-c2ccncc2)c2c([nH]c1=S)CCCC2	PHOSPHO1 block 77
CCOc1ccc2c(c1)[nH]c(=S)n2C	PHOSPHO1 block 79
C=CCn1c(N)c(C(=O)NCCC2=CCCCC2)sc1=S	PHOSPHO1 block 77
O=C(OCC(O)C(O)C(O)C(SCc1ccccc1)SCc1ccccc1)c1ccccc1 (stereo unspecified)	none (no result: procasp3 activ, UBC13 inh, PHOSPHO1 block, IDE inh, proCasp7 act)
CCCS(=O)(=O)N1CCCC(C(=O)N2CCCCC2)C1 (stereo unspecified)	none
CCN(CC)c1ccc2c(O)cc(=O)oc2c1	none
CCCCCC1=C(C(=O)OC)C(C(=O)OCC)N(S(=O)(=O)C(F)(F)F)c2ccccc21 (stereo unspecified)	none (no result: UBC13 inh, PHOSPHO1 block, IDE inh)
CCOC(=O)CSc1nc2cc(C(=O)OC)ccc2c(=O)n1CCN1CCOCC1	PHOSPHO1 block 70
CCc1nnc(NC(=O)CSc2nnc(CNc3ccc(Cl)cc3)o2)s1	PHOSPHO1 block 62
COc1ccccc1Nc1nc(-c2sc(NC(=O)C(C)(C)C)nc2C)cs1	PHOSPHO1 block 67
Brc1ccc(-c2csc(NNC3=NCCCCC3)n2)cc1	PHOSPHO1 block 88
O=C(CSc1ncn[nH]1)c1ccccc1	PHOSPHO1 block 95 (no result: UBC13 inh)
Cc1ccc(-n2c(CCc3nc4ccccc4[nH]3)n[nH]c2=S)cc1	PHOSPHO1 block 81
CCOC(=O)c1cc(C#N)c(SCC(N)=O)[nH]c1=O	none
CCOC(=O)c1c(S(=O)(=O)NCC(=O)Nc2ccccc2)c(C)n(C)c1C	none
CC1(C)Oc2ccc(C(=O)N/N=C/c3ccc(O)cc3)cc2NC1=O	none
C=CCNC(=O)CC1C(=O)NCCN1Cc1ccc(-c2ccccc2)cc1 (stereo unspecified)	none
O=c1[nH]c2ccc(Cl)cc2c(-c2ccccc2)c1N1CCOCC1	UBC13 inh inconclusive, PHOSPHO1 block 70.5
O=C(O)CN=CC1=C(O)CC(c2ccccc2)CC1=O (stereo unspecified)	none (no result: PHOSPHO1 block)
CC(NC(=O)c1ccccc1Cl)c1ccc(-n2ccnc2)cc1 (stereo unspecified)	none
COc1ccc(C(=O)NNC(=S)NC(=O)/C=C/c2cccs2)cc1	PHOSPHO1 block 90
N#Cc1c2c(c(Nc3ccc(F)cc3)n3c1nc1ccccc13)CCCC2	none (no result: procasp3 activ, UBC13 inh, PHOSPHO1 block, IDE inh, proCasp7 act)
CCc1ccccc1N1CSC2=C(C#N)C(c3ccccc3F)CC(=O)N2C1 (stereo unspecified)	PHOSPHO1 block 61
O=C(Nc1nnc(SCC(=O)N2CCCCC2)s1)c1cccs1	PHOSPHO1 block 74
